According to ChEMBL document CHEMBL4627381, “Licochalcone A Selectively Resensitizes ABCG2-Overexpressing Multidrug-Resistant Cancer Cells to Chemotherapeutic Drugs” (J Nat Prod, 2020):

Tests used:
[1] = target: T1, Broad substrate specificity ATP-binding cassette transporter ABCG2 (Homo sapiens, UniProt Q9UNQ0); test: Inhibition of ABCG2 (unknown origin)-mediated pheophorbide A efflux in human S1 cells incubated for 1 hr by FACScan flow cytometry; format: cell-based; settings: s1, 1 h
T1 sequence (Q9UNQ0 whole entry): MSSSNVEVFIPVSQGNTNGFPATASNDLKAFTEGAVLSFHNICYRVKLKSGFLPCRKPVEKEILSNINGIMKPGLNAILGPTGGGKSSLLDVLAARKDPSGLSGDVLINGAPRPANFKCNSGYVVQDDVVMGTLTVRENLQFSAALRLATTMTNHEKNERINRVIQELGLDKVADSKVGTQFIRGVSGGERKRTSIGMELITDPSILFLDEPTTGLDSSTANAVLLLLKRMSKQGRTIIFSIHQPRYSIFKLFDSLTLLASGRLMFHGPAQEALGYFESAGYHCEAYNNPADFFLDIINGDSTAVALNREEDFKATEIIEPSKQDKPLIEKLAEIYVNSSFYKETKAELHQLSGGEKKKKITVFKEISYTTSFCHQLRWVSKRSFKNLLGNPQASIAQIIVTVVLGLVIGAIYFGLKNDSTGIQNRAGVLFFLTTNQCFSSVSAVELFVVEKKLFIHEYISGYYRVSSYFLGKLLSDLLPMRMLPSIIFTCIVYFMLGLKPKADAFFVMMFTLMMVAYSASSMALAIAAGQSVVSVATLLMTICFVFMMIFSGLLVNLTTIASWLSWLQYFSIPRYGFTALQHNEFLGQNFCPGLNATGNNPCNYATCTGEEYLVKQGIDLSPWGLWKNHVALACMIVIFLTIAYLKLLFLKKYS
Summary of the method: (§1)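 Cells held drug-free 7 days. 3 × 10^5 cells were suspended in IMDM with 5% FCS and loaded with pheophorbide A (ex 395/em 670 nm) for 1 h, with or without LCA (20 μM for single-concentration accumulation) or Ko143 3 μM as reference. Read immediately by flow cytometry. Efflux inhibition was run over a concentration range; mean ± SD of three experiments.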

[2] = target: T1, Broad substrate specificity ATP-binding cassette transporter ABCG2; test: Modulation of ABCG2 (unknown origin) expressed in S1-M1-80 cells assessed as increase in intracellular pheophorbide A accumulation at 20 uM incubated for 1 hr by FACScan flow cytometry; format: cell-based; settings: s1-m1-80, 1 h; summary of the method: as §1
[3] = tested on: NCI-H460; test: Effect on topotecan-induced cytotoxicity against human H460 cells assessed as fold change in topotecan IC50 at 1 uM after 72 hrs by MTT assay relative to topotecan IC50; format: functional
Summary of the method: (§2)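 Parental S1 colon and H460 lung cancer cells were exposed for 72 h to a mitoxantrone or topotecan concentration series, with or without modulator at 0.5–3.0 μM, and read by MTT. Fold-reversal is IC50 without modulator divided by IC50 with modulator, taken from dose-response curves of three independent experiments.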

[4] = target: T1, Broad substrate specificity ATP-binding cassette transporter ABCG2; test: Reversal of ABCG2 (unknown origin)-mediated multidrug resistance in human S1-M1-80 cells assessed as fold-change in topotecan IC50 at 2 uM after 72 hrs by MTT assay relative to topotecan IC50; format: cell-based; settings: s1-m1-80, 72 h
Summary of the method: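 MTT readout in S1-M1-80 colon cancer cells (mitoxantrone-selected, held in 80 μM mitoxantrone, then drug-free 7 days before assay). Cells were seeded at 5000/well for 24 h, then given increasing mitoxantrone or topotecan with DMSO or non-toxic modulator for 72 h at 37 °C. IC50 came from fitted dose-response curves (at least three independent experiments). Fold-reversal = IC50 without modulator ÷ IC50 with modulator.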

[5] = target: T1, Broad substrate specificity ATP-binding cassette transporter ABCG2; test: Reversal of ABCG2 (unknown origin)-mediated multidrug resistance in human S1-M1-80 cells assessed as fold-change in mitoxantrone IC50 at 0.5 uM after 72 hrs by MTT assay relative to mitoxantrone IC50; format: cell-based; settings: s1-m1-80, 72 h
Summary of the method: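 Cells held drug-free 7 days, seeded at 5000 per well for 24 h, then exposed 72 h to mitoxantrone or topotecan dilutions with DMSO (≤0.5%), LCA 0.5–3.0 μM, or Ko143 1.0 μM. Viability was read by MTT. IC50 came from fitted dose-response curves of three independent experiments. Fold-reversal = IC50 without modulator divided by IC50 with modulator.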

[6] = tested on: S1; test: Effect on mitoxantrone-induced cytotoxicity against human S1 cells assessed as fold change in mitoxantrone IC50 at 3 uM after 72 hrs by MTT assay relative to mitoxantrone IC50; format: functional; summary of the method: as §2
[7] = tested on: HEK293; test: Effect on etoposide-induced cytotoxicity against HEK293 cells assessed as fold change in etoposide IC50 at 1 uM after 72 hrs by CCK8 assay relative to etoposide IC50; format: cell-based; settings: human, hek293, 72 h
Summary of the method: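 Reversal assay in parental pcDNA-HEK293 and transfected HEK293 lines (ABCB1 for colchicine, ABCC1 for etoposide, ABCG2 for mitoxantrone/topotecan). Substrate drug series was given with or without nontoxic modulator (0.5, 1.0, 2.0 or 3.0 μM) for 72 h, with a CCK-8 read-out. Fold-reversal is substrate IC50 without modulator divided by IC50 with modulator. Three independent experiments.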

[8] = target: T1, Broad substrate specificity ATP-binding cassette transporter ABCG2; test: Reversal of human ABCG2-mediated multidrug resistance in HEK293/R482 cells assessed as potentiation of topotecan-induced cytotoxicity after 72 hrs by CCK8 assay; format: cell-based
Summary of the method: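 Cells were seeded at 5000/well for 24 h, then given colchicine, etoposide, mitoxantrone or topotecan ± non-toxic modulator (0.5–3.0 μM) for 72 h, with DMSO up to 0.5%. IC50 came from fitted curves (mean ± SD, three experiments). Fold-reversal = IC50 without modulator ÷ IC50 with modulator.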

C=CC(C)(C)c1cc(/C=C/C(=O)c2ccc(O)cc2)c(OC)cc1O [LICOAGROCHACONE A]
inhibition (INH) [1]: Dose-dependent effect | Activity [2]: Active | fold change (FC) [3]: 1.7 | fold change (FC) [4]: 24.7 | fold change (FC) [5]: 1.9 | fold change (FC) [6]: 1 | fold change (FC) [7]: 0.7 | Activity [8]: Dose-dependent effect
